According to ChEMBL document CHEMBL1150419, “Structure-activity relationships of a peptide inhibitor of the human FcRn:human IgG interaction” (Bioorg Med Chem, 2008):
Square brackets hold non-standard residues; d marks the D form. Peptide text beside a SMILES is read from it. Dab = NCC[C@H](N)C(=O)O; βAla = NCCC(=O)O

Legend:
[1] = molecular target: T1, IgG receptor FcRn large subunit p51 (Homo sapiens, UniProt P55899); experiment: Binding affinity to human FcRn at pH 6 by surface plasmon resonance assay
T1 sequence (P55899 whole entry): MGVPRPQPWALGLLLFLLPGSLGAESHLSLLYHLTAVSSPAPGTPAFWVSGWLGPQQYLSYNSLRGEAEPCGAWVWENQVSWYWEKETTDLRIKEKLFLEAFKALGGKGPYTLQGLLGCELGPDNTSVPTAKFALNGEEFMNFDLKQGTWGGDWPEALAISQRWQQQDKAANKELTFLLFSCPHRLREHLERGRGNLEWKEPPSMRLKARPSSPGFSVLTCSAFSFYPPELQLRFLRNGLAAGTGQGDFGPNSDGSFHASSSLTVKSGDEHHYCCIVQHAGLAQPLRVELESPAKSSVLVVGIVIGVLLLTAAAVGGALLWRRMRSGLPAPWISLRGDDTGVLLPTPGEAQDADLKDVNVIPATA
Procedure, shortened: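 Soluble human FcRn coupled to the dextran surface of a CM5 chip; peptide dilutions flowed over the chip. The equilibrium response at each dilution was plotted against concentration and fitted to a steady-state affinity model to give Kd.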

[2] = molecular target: T1, IgG receptor FcRn large subunit p51; experiment: Inhibition of human IgG binding to soluble human FcRn by ELISA
Procedure, shortened: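 Biotinylated soluble human FcRn immobilized on neutravidin plates, incubated with hIgG (3 nM, constant) and peptide at varying concentrations for 2 h at 37 °C. After washing, bound hIgG detected with peroxidase-conjugated hIgG-specific Fab fragments.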

| SMILES | Kd [1] | IC50 [2] |
| --- | --- | --- |
| CC(C)C[C@H](NC(=O)CNC(=O)CNC(=O)[C@H](Cc1ccccc1)NC(=O)[C@H](Cc1cnc[nH]1)NC(=O)CCNC(=O)[C@@H](NC(=O)[C@H](CS)NC(=O)[C@H](Cc1ccccc1)NC(=O)[C@H](CCCNC(=N)N)NC(=O)[C@@H](N)CCC(N)=O)[C@@H](C)O)C(=O)N[C@@H](Cc1ccc(O)cc1)C(=O)N1CCC[C@H]1C(=O)N[C@@H](CS)C(=O)N[C@@H](CC(N)=O)C(=O)NCC(=O)N1CCC[C@H]1C(=O)O (H-QRFCT[βAla]HFGGLYPCNGP-OH) | > 250 µM | > 125 µM |
| CC(C)C[C@H](NC(=O)CNC(=O)CNC(=O)[C@H](Cc1ccccc1)NC(=O)[C@H](Cc1cnc[nH]1)NC(=O)CNC(=O)[C@@H](NC(=O)[C@H](CS)NC(=O)[C@H](Cc1ccccc1)NC(=O)[C@H](CCCNC(=N)N)NC(=O)[C@@H](N)CCC(N)=O)[C@@H](C)O)C(=O)N[C@@H](Cc1ccccc1)C(=O)N1CCC[C@H]1C(=O)N[C@@H](CS)C(=O)N[C@@H](CC(N)=O)C(=O)NCC(=O)N1CCC[C@H]1C(=O)O | 230 µM | > 125 µM |
| CC(C)C[C@H](NC(=O)CN1CCC[C@H](NC(=O)[C@H](Cc2ccccc2)NC(=O)[C@H](Cc2cnc[nH]2)NC(=O)CNC(=O)[C@@H](NC(=O)[C@H](NC(=O)[C@H](Cc2ccccc2)NC(=O)[C@@H](N)CCCN=C(N)N)C(C)(C)S)[C@@H](C)O)C1=O)C(=O)N[C@@H](Cc1ccc(O)cc1)C(=O)N1CCC[C@H]1C(=O)N[C@@H](CS)C(=O)O | 0.67 µM | 7.2 µM |
| CC(C)C[C@H](NC(=O)CNC(=O)CNC(=O)[C@H](Cc1ccccc1)NC(=O)[C@H](C)NC(=O)CNC(=O)[C@@H](NC(=O)[C@H](CS)NC(=O)[C@H](Cc1ccccc1)NC(=O)[C@H](CCCNC(=N)N)NC(=O)[C@@H](N)CCC(N)=O)[C@@H](C)O)C(=O)N[C@@H](Cc1ccc(O)cc1)C(=O)N1CCC[C@H]1C(=O)N[C@@H](CS)C(=O)N[C@@H](CC(N)=O)C(=O)NCC(=O)N1CCC[C@H]1C(=O)O | > 250 µM | > 125 µM |
| CC(C)C[C@H](NC(=O)CNC(=O)CNC(=O)[C@H](Cc1ccccc1)NC(=O)[C@H](Cc1cnc[nH]1)NC(=O)CNC(=O)[C@@H](NC(=O)[C@H](CS)NC(=O)[C@@H](N)Cc1ccccc1)[C@@H](C)O)C(=O)N[C@@H](Cc1ccc(O)cc1)C(=O)N1CCC[C@H]1C(=O)N[C@@H](CS)C(=O)N[C@@H](CC(N)=O)C(=O)NCC(=O)N1CCC[C@H]1C(=O)O | 11 µM | 67 µM |
| CC(C)C[C@H](NC(=O)CNC(=O)CNC(=O)[C@H](Cc1ccccc1)NC(=O)[C@H](Cc1cnc[nH]1)NC(=O)CNC(=O)[C@@H](NC(=O)[C@@H](NC(=O)[C@H](Cc1ccccc1)NC(=O)[C@H](CCCNC(=N)N)NC(=O)[C@@H](N)CCC(N)=O)C(C)(C)S)[C@@H](C)O)C(=O)N[C@@H](Cc1ccc(O)cc1[N+](=O)[O-])C(=O)N1CCC[C@H]1C(=O)N[C@@H](CS)C(=O)N[C@@H](CC(N)=O)C(=O)NCC(=O)N1CCC[C@H]1C(=O)O | 290 µM | > 125 µM |
| CC(C)C[C@H](NC(=O)CNC(=O)CNC(=O)[C@H](Cc1ccccc1)NC(=O)[C@H](Cc1cnc[nH]1)NC(=O)CNC(=O)[C@@H](NC(=O)[C@@H](NC(=O)[C@H](Cc1ccccc1)NC(=O)[C@H](CCCNC(=N)N)NC(=O)[C@@H](N)CCC(N)=O)C(C)(C)S)[C@@H](C)O)C(=O)N[C@@H](Cc1c(F)c(F)c(F)c(F)c1F)C(=O)N1CCC[C@H]1C(=O)N[C@@H](CS)C(=O)N[C@@H](CC(N)=O)C(=O)NCC(=O)N1CCC[C@H]1C(=O)O | 72 µM | > 125 µM |
| CC(C)C[C@H](NC(=O)CNC(=O)CNC(=O)[C@H](Cc1ccccc1)NC(=O)[C@H](Cc1cnc[nH]1)NC(=O)CNC(=O)[C@@H](NC(=O)[C@H](CCC(=O)O)NC(=O)[C@H](Cc1ccccc1)NC(=O)[C@H](CCCNC(=N)N)NC(=O)[C@@H](N)CCC(N)=O)[C@@H](C)O)C(=O)N[C@@H](Cc1ccc(O)cc1)C(=O)N1CCC[C@H]1C(=O)N[C@@H](CN)C(=O)N[C@@H](CC(N)=O)C(=O)NCC(=O)N1CCC[C@H]1C(=O)O | 9.6 µM | 71 µM |
| CC(C)C[C@H](NC(=O)CNC(=O)CNC(=O)[C@H](Cc1ccccc1)NC(=O)[C@H](Cc1cnc[nH]1)NC(=O)CNC(=O)[C@@H](NC(=O)[C@H](CCN)NC(=O)[C@H](Cc1ccccc1)NC(=O)[C@H](CCCN=C(N)N)NC(=O)[C@@H](N)CCC(N)=O)[C@@H](C)O)C(=O)N[C@@H](Cc1ccc(O)cc1)C(=O)N1CCC[C@H]1C(=O)N[C@@H](CCC(=O)O)C(=O)N[C@@H](CC(N)=O)C(=O)NCC(=O)N1CCC[C@H]1C(=O)O (H-QRF[Dab]TGHFGGLYPENGP-OH) | 4.8 µM | 81 µM |
| CC(C)C[C@H](NC(=O)CNC(=O)CNC(=O)[C@H](Cc1ccccc1)NC(=O)[C@H](Cc1cnc[nH]1)NC(=O)CNC(=O)[C@@H](NC(=O)[C@H](CS)NC(=O)[C@H](Cc1ccccc1)NC(=O)[C@@H](N)CCCN=C(N)N)[C@@H](C)O)C(=O)N[C@@H](Cc1ccc(O)cc1)C(=O)N1CCC[C@H]1C(=O)N[C@@H](CS)C(=O)O | 10 µM | 87 µM |
| CC(C)C[C@H](NC(=O)CNC(=O)CNC(=O)[C@H](C)NC(=O)[C@H](Cc1cnc[nH]1)NC(=O)CNC(=O)[C@@H](NC(=O)[C@H](CS)NC(=O)[C@H](Cc1ccccc1)NC(=O)[C@H](CCCNC(=N)N)NC(=O)[C@@H](N)CCC(N)=O)[C@@H](C)O)C(=O)N[C@@H](Cc1ccc(O)cc1)C(=O)N1CCC[C@H]1C(=O)N[C@@H](CS)C(=O)N[C@@H](CC(N)=O)C(=O)NCC(=O)N1CCC[C@H]1C(=O)O (H-QRFCTGHAGGLYPCNGP-OH) | > 250 µM | > 125 µM |

Now from value to compound:

| Kd [1] | IC50 [2] | SMILES |
| --- | --- | --- |
| 8 µM | 30 µM | CC(C)C[C@H](NC(=O)CNC(=O)CNC(=O)[C@H](Cc1ccccc1)NC(=O)[C@H](Cc1cnc[nH]1)NC(=O)CNC(=O)[C@@H](NC(=O)[C@H](CS)NC(=O)[C@H](Cc1ccccc1)NC(=O)[C@H](CCCN=C(N)N)NC(=O)[C@@H](N)CCC(N)=O)[C@@H](C)O)C(=O)N[C@@H](Cc1ccc(O)cc1)C(=O)N1CCC[C@H]1C(=O)N[C@@H](CS)C(=O)N[C@@H](C)C(=O)NCC(=O)N1CCC[C@H]1C(=O)O |
| 7.7 µM | 23 µM | CC(C)C[C@H](NC(=O)CNC(=O)CNC(=O)[C@H](Cc1ccccc1)NC(=O)[C@H](Cc1cnc[nH]1)NC(=O)CNC(=O)[C@@H](NC(=O)[C@H](CS)NC(=O)[C@H](Cc1ccccc1)NC(=O)[C@H](C)NC(=O)[C@@H](N)CCC(N)=O)[C@@H](C)O)C(=O)N[C@@H](Cc1ccc(O)cc1)C(=O)N1CCC[C@H]1C(=O)N[C@@H](CS)C(=O)N[C@@H](CC(N)=O)C(=O)NCC(=O)N1CCC[C@H]1C(=O)O |
| 34 µM | 110 µM | CC(C)C[C@H](NC(=O)CNC(=O)CNC(=O)[C@H](Cc1ccccc1)NC(=O)[C@H](Cc1cnc[nH]1)NC(=O)CNC(=O)[C@@H](NC(=O)[C@@H](NC(=O)[C@H](Cc1ccccc1)NC(=O)[C@H](CCCN=C(N)N)NC(=O)[C@@H](N)CCC(N)=O)C(C)(C)S)[C@@H](C)O)C(=O)N[C@@H](Cc1ccc(N)cc1)C(=O)N1CCC[C@H]1C(=O)N[C@@H](CS)C(=O)N[C@@H](CC(N)=O)C(=O)NCC(=O)N1CCC[C@H]1C(=O)O |
| 0.24 µM | 1.3 µM | CC(C)C[C@@H](C(=O)N[C@@H](Cc1ccc(O)cc1)C(=O)N1CCC[C@H]1C(=O)N[C@@H](CS)C(=O)N[C@@H](CC(N)=O)C(=O)NCC(=O)N1CCC[C@H]1C(=O)O)N(C)C(=O)CNC(=O)[C@@H](Cc1ccccc1)NC(=O)[C@H](Cc1ccccc1)NC(=O)[C@H](Cc1cnc[nH]1)NC(=O)CNC(=O)[C@@H](NC(=O)[C@@H](NC(=O)[C@H](Cc1ccccc1)NC(=O)[C@H](CCCNC(=N)N)NC(=O)[C@@H](N)CCC(N)=O)C(C)(C)S)[C@@H](C)O |
| 0.37 µM | 2 µM | CC(C)C[C@H](NC(=O)CNC(=O)CNC(=O)[C@H](Cc1ccccc1)NC(=O)[C@H](Cc1cnc[nH]1)NC(=O)CNC(=O)[C@@H](NC(=O)[C@@H](NC(=O)[C@H](Cc1ccccc1)NC(=O)[C@H](CCCN=C(N)N)NC(=O)[C@@H](N)CCC(N)=O)C(C)(C)S)[C@@H](C)O)C(=O)N[C@@H](Cc1ccc(O)cc1)C(=O)N1CCC[C@H]1C(=O)N[C@H](C(=O)N[C@@H](CC(N)=O)C(=O)NCC(=O)N1CCC[C@H]1C(=O)O)C(C)(C)S |
| 5.2 µM | 17 µM | CC(C)C[C@H](NC(=O)CNC(=O)C(C)(C)NC(=O)[C@H](Cc1ccccc1)NC(=O)[C@H](Cc1cnc[nH]1)NC(=O)CNC(=O)[C@@H](NC(=O)[C@@H](NC(=O)[C@H](Cc1ccccc1)NC(=O)[C@H](CCCNC(=N)N)NC(=O)[C@@H](N)CCC(N)=O)C(C)(C)S)[C@@H](C)O)C(=O)N[C@@H](Cc1ccc(O)cc1)C(=O)N1CCC[C@H]1C(=O)N[C@@H](CS)C(=O)N[C@@H](CC(N)=O)C(=O)NCC(=O)N1CCC[C@H]1C(=O)O |
| 19 µM | 60 µM | CC(C)C[C@H](NC(=O)CNC(=O)CNC(=O)[C@H](Cc1cccnc1)NC(=O)[C@H](Cc1cnc[nH]1)NC(=O)CNC(=O)[C@@H](NC(=O)[C@@H](NC(=O)[C@H](Cc1ccccc1)NC(=O)[C@H](CCCN=C(N)N)NC(=O)[C@@H](N)CCC(N)=O)C(C)(C)S)[C@@H](C)O)C(=O)N[C@@H](Cc1ccc(O)cc1)C(=O)N1CCC[C@H]1C(=O)N[C@@H](CS)C(=O)N[C@@H](CC(N)=O)C(=O)NCC(=O)N1CCC[C@H]1C(=O)O |
| 11 µM | 90 µM | CC(C)C[C@H](NC(=O)CNC(=O)CNC(=O)[C@H](Cc1ccc2ccccc2c1)NC(=O)[C@H](Cc1cnc[nH]1)NC(=O)CNC(=O)[C@@H](NC(=O)[C@@H](NC(=O)[C@H](Cc1ccccc1)NC(=O)[C@H](CCCN=C(N)N)NC(=O)[C@@H](N)CCC(N)=O)C(C)(C)S)[C@@H](C)O)C(=O)N[C@@H](Cc1ccc(O)cc1)C(=O)N1CCC[C@H]1C(=O)N[C@@H](CS)C(=O)N[C@@H](CC(N)=O)C(=O)NCC(=O)N1CCC[C@H]1C(=O)O |
| 0.086 µM | 1.6 µM | CC(C)C[C@@H](C(=O)N[C@@H](Cc1ccc(O)cc1)C(=O)N1CCC[C@H]1C(=O)N[C@@H](CS)C(=O)N[C@@H](CC(N)=O)C(=O)NCC(=O)N1CCC[C@H]1C(=O)O)N(C)C(=O)CNC(=O)CNC(=O)[C@H](Cc1ccccc1)NC(=O)[C@H](Cc1cnc[nH]1)NC(=O)CNC(=O)[C@@H](NC(=O)[C@@H](NC(=O)[C@H](Cc1ccccc1)NC(=O)[C@H](CCCN=C(N)N)NC(=O)[C@@H](N)CCC(N)=O)C(C)(C)S)[C@@H](C)O |
